Assay results from different studies.
Protocols differ between the studies behind these lines.
Target: Rhodopsin kinase GRK7 (GRK7, Homo sapiens, UniProt Q8WTQ7)
Sequence (Q8WTQ7 1-553, as in one of the studies): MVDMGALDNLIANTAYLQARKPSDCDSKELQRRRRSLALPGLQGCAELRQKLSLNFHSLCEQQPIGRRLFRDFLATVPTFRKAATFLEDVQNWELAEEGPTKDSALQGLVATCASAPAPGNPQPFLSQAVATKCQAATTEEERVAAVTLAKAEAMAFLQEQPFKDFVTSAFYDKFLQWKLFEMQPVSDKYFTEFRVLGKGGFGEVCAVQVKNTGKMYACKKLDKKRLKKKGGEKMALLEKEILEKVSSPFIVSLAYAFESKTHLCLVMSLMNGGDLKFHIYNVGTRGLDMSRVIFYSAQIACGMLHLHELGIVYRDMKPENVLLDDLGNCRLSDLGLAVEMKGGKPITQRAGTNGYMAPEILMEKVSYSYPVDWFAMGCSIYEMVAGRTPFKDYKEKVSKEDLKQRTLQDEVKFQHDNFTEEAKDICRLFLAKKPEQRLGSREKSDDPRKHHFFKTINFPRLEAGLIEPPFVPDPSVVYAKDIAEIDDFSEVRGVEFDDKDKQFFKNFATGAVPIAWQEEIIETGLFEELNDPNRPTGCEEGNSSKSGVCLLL

SMILES	observed	technique	tested at	remaining binding [%]
c1cncc(-c2cccc(Nc3nccc(NC4CCCCC4)n3)c2)c1	binding	competition with immobilised ligand	10 µM	16
COc1cc(-c2cn(C3CCc4ccccc4N(CC(F)(F)F)C3=O)nn2)ccc1-n1ccc(C)n1 (stereo not shown)	cell-free assay	competition with immobilised ligand	1 µM	87
CN(CCCC(F)(F)F)c1nccc(-c2cnn3ncccc23)n1	binding		1 µM	93
NS(=O)(=O)c1cc(NC(=O)Cc2ccccc2)ccc1Oc1cccc(Cl)c1	cell-free assay	competition with immobilised ligand	1 µM	77
O=C(NCC1CCOCC1)c1n[nH]cc1NC(=O)c1c(F)cccc1F	binding	competition with immobilised ligand	1 µM	89
FC(F)(F)Oc1cccc(-c2cnc3ccc(-c4ccncc4)nn23)c1	cell-free assay	competition with immobilised ligand	5 µM	24
CCCOc1ccc([C@@H]2[C@@H](C(=O)O)[C@H](c3ccc4c(c3)OCO4)CN2CC(=O)Nc2c(CC)cccc2CC)cc1	cell-free assay	competition with immobilised ligand	1 µM	99
CN(C)c1ncc(F)c(-c2cnn3ncccc23)n1	binding		1 µM	100
CCN1CCN(Cc2ccc(C(=O)Nc3ccc(C)c(Oc4ccc5c(c4)CC(=O)N5)c3)cc2C(F)(F)F)CC1	binding	competition with immobilised ligand	1 µM	100
F[C@@H]1CCN(c2nccc(-c3cnn4ncccc34)n2)C1	binding		1 µM	100
O=C(c1ccc(Nc2ncc(Cl)c(-c3cc4ccccc4s3)n2)cc1)N1CCC(N2CCCC2)CC1	binding	competition with immobilised ligand	1 µM	56
C[C@H]1CCN(c2nccc(-c3cnn4ncccc34)n2)C1	binding		1 µM	78
O=C(Nc1cccnn1)N1CC(C/C=C/c2cncc(Oc3ccc(C(F)(F)F)cn3)n2)C1	cell-free assay	competition with immobilised ligand	1 µM	85
COc1cnc(Nc2cccc(S(N)(=O)=O)c2)nc1N1CCN(c2ccccc2)CC1	binding	competition with immobilised ligand	1 µM	58
O=C(NCCCN1CCOCC1)c1ccc(Nc2ncc(Cl)c(-c3ccc(Cl)s3)n2)cc1	binding	competition with immobilised ligand	1 µM	90
O=C(NCc1ncc(C(F)(F)F)cc1Cl)c1ccc2c(c1)C1(CCS(=O)(=O)CC1)[C@H](C1CC1)N2S(=O)(=O)c1ccc(F)cc1	cell-free assay	competition with immobilised ligand	1 µM	80
CN(c1nccc(-c2cnn3ncccc23)n1)C1CC1	binding		1 µM	100
O=C(NCCCN1CCOCC1)c1ccc(Nc2nccc(-c3cc4ccccc4s3)n2)cc1	binding	competition with immobilised ligand	1 µM	100
O=C(Nc1ccc(Oc2ccc(F)cc2)cc1)N1CCc2ncccc2[C@H]1c1ccc(F)cc1	cell-free assay	competition with immobilised ligand	1 µM	100
N[C@H]1CCN(c2nccc(-c3cnn4ncccc34)n2)C1	binding		1 µM	100
CCC(=O)N[C@@H]1CC[C@H](C(=O)N(C)c2ccc(-c3nc4ccccc4o3)cc2)C1	cell-free assay	competition with immobilised ligand	1 µM	93
Nc1ncc2c(n1)-c1c([nH]c3ccc(C#CC4CC4)cc13)CCCC2	binding	competition with immobilised ligand	1 µM	93
